Measured values published in ChEMBL document CHEMBL1123969, “Cardiovascular effects of new water-soluble derivatives of forskolin” (J Med Chem, 1988).
Converted amounts (≈) assume the structure as drawn. The source made the active and inactive calls. The rule behind the calls is not given here.

Tests used:
Cavia porcellus [1] = organism: Cavia porcellus; assay: Positive inotropic activity was assessed in spontaneously beating guinea pig atria; NA=Not active; format: functional, organism-based
How it was run: (§1)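 Guinea pig atria, spontaneously beating, in Ringer solution at 32 °C gassed with 95% O2/5% CO2. Isometric force recorded at 0.5–1 g initial tension after 30 min stabilization. Compounds in water or propylene glycol given cumulatively at 0.01–30 μg/mL, with 7 min contact per dose. EC50 for a 50% force increase taken graphically from the dose-response curve, in triplicate.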

Felis catus [2] = assay: Effective dose for lowering of blood pressure in anesthetized cat when administered intravenously; NA=Not active; format: functional, organism-based
How it was run: (§2)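 Cats of either sex, 3–4 kg, under ether induction and chloralose (70 mg/kg iv). Compounds in distilled water or propylene glycol were given iv via the femoral vein at 0.01–10 mg/kg. Fall in mean arterial pressure read 10 min post-dose. ED20 taken graphically from the log dose-response curve, with doses run in triplicate.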

Felis catus [3] = assay: Effective dose for lowering blood pressure in anesthetized cat when administered intravenously; format: functional; conditions: iv; how it was run: as §2
Cavia porcellus [4] = organism: Cavia porcellus; assay: Positive inotropic activity in spontaneously beating guinea pig atria; format: functional, organism-based; how it was run: as §1
Canis familiaris [5] = assay: Dose required to produce 50 % increase in left ventricular dP/dt max in anesthetized dogs when administered intravenously; format: functional; conditions: Canis lupus familiaris, Heart left ventricle, iv
How it was run: (§3)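 Male mongrel dogs (10–18 kg), anesthetized with pentobarbital sodium 35 mg/kg iv, then infused with pentobarbitone 3–5 mg/kg per h, intubated and breathing spontaneously. Compounds in distilled water, given iv via the femoral vein in 0.1 mL/kg. Four to six doses between 0.01 and 3 mg/kg, 10–30 min apart. Percent change in LV dP/dt max over the initial value; ED50 taken from the dose-response curve.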

[6] = Acute toxicity in mice when administered intraperitoneally; format: organism-based; conditions: mouse, in vivo, ip
How it was run: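 Mice (18-20 g), either sex; compound dissolved in distilled water or suspended in 0.5% (carboxymethyl)cellulose, injected ip at 10, 30, 100, 300 and 1000 mg/kg (1 mL/100 g body weight). Animals observed for 48 h. Approximate LD50 calculated by the Campbell and Richter method.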

Canis familiaris [7] = organism: Canis familiaris; assay: (§4) Percent increase in LV dP/dt max; format: functional, Canis lupus familiaris; how it was run: as §3
Canis familiaris [8] = assay: Fall in mean blood pressure in anesthetized dogs at a dose of 0.1 mg/kg; format: functional, Canis lupus familiaris
How it was run: (§5)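 Anesthesia was pentobarbital sodium 35 mg/kg iv, maintained with pentobarbitone 3–5 mg/kg per h. Male mongrel dogs, 10–18 kg, intubated for spontaneous breathing. Aqueous solutions were given iv via the femoral vein at 0.1 mL/kg, in escalating doses with 10–30 min between doses. Mean BP fall and percent heart-rate increase were recorded at each dose, with lead II ECG.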

Canis familiaris [9] = assay: Percent increase of heart rate in anesthetized dogs at a dose of 0.3 mg/kg; format: functional, Canis lupus familiaris; how it was run: as §5
Canis familiaris [10] = organism: Canis familiaris; assay: as §4; format: functional, Canis lupus familiaris; how it was run: as §3; remark: listed apart in the source
Canis familiaris [11] = organism: Canis familiaris; assay: as §4; format: functional, Canis lupus familiaris; how it was run: as §3; remark: listed apart in the source
Canis familiaris [12] = assay: Percent increase of heart rate in anesthetized dogs at a dose of 0.1 mg/kg; format: functional, Canis lupus familiaris; how it was run: as §5
Canis familiaris [13] = assay: Percent increase of heart rate in anesthetized dogs at a dose of 1 mg/kg; format: functional, Canis lupus familiaris; how it was run: as §5
Canis familiaris [14] = assay: Percent increase of heart rate in anesthetized dogs at a dose of 0.03 mg/kg; format: functional, Canis lupus familiaris; how it was run: as §5
Canis familiaris [15] = assay: Fall in mean blood pressure in anesthetized dogs at a dose of 1 mg/kg; format: functional, Canis lupus familiaris; how it was run: as §5
Canis familiaris [16] = organism: Canis familiaris; assay: as §4; format: functional, Canis lupus familiaris; how it was run: as §3; remark: listed apart in the source
Canis familiaris [17] = assay: Fall in mean blood pressure in anesthetized dogs at a dose of 0.3 mg/kg; format: functional, Canis lupus familiaris; how it was run: as §5

EC50 (Cavia porcellus [1])	Structure (SMILES)	ED20 (Felis catus [2])	ED20 (Felis catus [3])	EC50 (Cavia porcellus [4])	also measured
Not Active	C=C[C@@]1(C)CC(=O)[C@]2(O)C3(C)C(C(O)C(OC(=O)CN4C(C)CCCC4C)[C@@]2(C)O1)C(C)(C)CC[C@@H]3O.Cl (some centres not stated)	inactive	–	–	–
Not Active	C=C[C@@]1(C)CC(=O)[C@]2(O)C3(C)C(C(O)C(OC(=O)C(C)N4CCN(C)CC4)[C@@]2(C)O1)C(C)(C)CC[C@@H]3O.Cl (some centres not stated)	–	10 mg/kg	–	–
Not Active	C=C[C@@]1(C)CC(=O)[C@]2(O)C3(C)C(C(OC(=O)Cn4c(=O)c5c(ncn5COCCOC)n(C)c4=O)C(O)[C@@]2(C)O1)C(C)(C)CC[C@@H]3O (some centres not stated)	inactive	–	–	–
–	C=C[C@@]1(C)CC(=O)[C@]2(O)C3(C)C(C(OC(=O)CN4CCC(C)CC4)C(O)[C@@]2(C)O1)C(C)(C)CC[C@@H]3O.Cl (some centres not stated)	inactive	–	2.6 µg/mL	–
–	C=C[C@@]1(C)CC(=O)[C@]2(O)C3(C)C(C(OC(=O)CN4CCOCC4)C(O)[C@@]2(C)O1)C(C)(C)CC[C@@H]3O.Cl (some centres not stated)	–	3 mg/kg	0.5 µg/mL	ED50 (Canis familiaris [5]): 0.11 mg/kg; LD50 [6]: 82.5 mg/kg
–	C=C[C@@]1(C)CC(=O)[C@]2(O)C3(C)C(C(O)C(OC(=O)C(C)N4CCOCC4)[C@@]2(C)O1)C(C)(C)CC[C@@H]3O.Cl (some centres not stated)	–	2 mg/kg	0.27 µg/mL	ED50 (Canis familiaris [5]): 0.04 mg/kg; LD50 [6]: 30 mg/kg
Not Active	C=C[C@@]1(C)CC(=O)[C@]2(O)C3(C)C(C(O)C(OC(=O)CCCN4CCN(C)CC4)[C@@]2(C)O1)C(C)(C)CC[C@@H]3O.Cl (some centres not stated)	–	0.8 mg/kg	–	–
Not Active	C=C[C@@]1(C)CC(=O)[C@]2(O)C3(C)C(C(OC(=O)C(C)N4CCN(C)CC4)C(O)[C@@]2(C)O1)C(C)(C)CC[C@@H]3O.Cl (some centres not stated)	–	3 mg/kg	–	–
Not Active	C=C[C@@]1(C)CC(=O)[C@]2(O)C3(C)C(C(OC(=O)CN(CC)CC)C(O)[C@@]2(C)O1)C(C)(C)CC[C@@H]3O.Cl (some centres not stated)	inactive	–	–	–
Not Active	C=C[C@@]1(C)CC(=O)[C@]2(O)C3(C)C(C(O)C(OC(=O)CN4CCC(NC(=O)c5ccccc5)CC4)[C@@]2(C)O1)C(C)(C)CC[C@@H]3O (some centres not stated)	–	3 mg/kg	–	–
–	C=C[C@@]1(C)CC(=O)[C@]2(O)C3(C)C(C(O)C(OC(=O)CN4CCOCC4)[C@@]2(C)O1)C(C)(C)CC[C@@H]3O.Cl (some centres not stated)	–	–	0.35 µg/mL	ED50 (Canis familiaris [5]): 0.035 mg/kg; LD50 [6]: 25 mg/kg
Not Active	C=C[C@@]1(C)CC(=O)[C@]2(O)C3(C)C(C(O)C(OC(=O)C(C)Nc4ccccc4)[C@@]2(C)O1)C(C)(C)CC[C@@H]3O (some centres not stated)	–	3 mg/kg	–	–
Not Active	C=C[C@@]1(C)CC(=O)[C@]2(O)C3(C)C(C(OC(=O)C(C)N4CCCCC4)C(O)[C@@]2(C)O1)C(C)(C)CC[C@@H]3O.Cl (some centres not stated)	–	1 mg/kg	–	–
Not Active	C=C[C@@]1(C)CC(=O)[C@]2(O)C3(C)C(C(OC(=O)CCCN4CCOCC4)C(O)[C@@]2(C)O1)C(C)(C)CC[C@@H]3O.Cl (some centres not stated)	–	2 mg/kg	–	–
–	C=C[C@@]1(C)CC(=O)[C@]2(O)[C@@]3(C)[C@@H](O)CCC(C)(C)[C@@H]3[C@H](O)[C@H](OC(C)=O)[C@@]2(C)O1 [COLFORSIN]	–	0.038 mg/kg	0.02 µg/mL (≈ 0.0487 µM)	ED50 (Canis familiaris [5]): 0.007 mg/kg; LD50 [6]: 92 mg/kg
Not Active	C=C[C@@]1(C)CC(=O)[C@]2(O)C3(C)C(C(OC(=O)CN(C)C4CCCCC4)C(O)[C@@]2(C)O1)C(C)(C)CC[C@@H]3O.ClC(Cl)Cl (some centres not stated)	–	3.5 mg/kg	–	–
Not Active	C=C[C@@]1(C)CC(=O)[C@]2(O)C3(C)C(C(OC(=O)CN4C(C)CCCC4C)C(O)[C@@]2(C)O1)C(C)(C)CC[C@@H]3O.Cl (some centres not stated)	inactive	–	–	–
–	C=C[C@@]1(C)CC(=O)[C@]2(O)C3(C)C(C(OC(=O)CN4CCC(O)CC4)C(O)[C@@]2(C)O1)C(C)(C)CC[C@@H]3O.Cl (some centres not stated)	inactive	–	3 µg/mL	–
Not Active	C=C[C@@]1(C)CC(=O)[C@]2(O)C3(C)C(C(OC(=O)CCN4CCOCC4)C(O)[C@@]2(C)O1)C(C)(C)CC[C@@H]3O.Cl (some centres not stated)	inactive	–	–	–
Not Active	C=C[C@@]1(C)CC(=O)[C@]2(O)C3(C)C(C(O)C(OC(=O)Cn4cnc5ccccc54)[C@@]2(C)O1)C(C)(C)CC[C@@H]3O (some centres not stated)	–	10 mg/kg	–	–
–	C=C[C@@]1(C)CC(=O)[C@]2(O)C3(C)C(C(O)C(OC(=O)CNC(=O)OC(C)(C)C)[C@@]2(C)O1)C(C)(C)CC[C@@H]3O (some centres not stated)	inactive	–	9.2 µg/mL (≈ 17.5 µM)	–
Not Active	C=C[C@@]1(C)CC(=O)[C@]2(O)C3(C)C(C(O)C(OC(=O)CN(CC(=O)OC4C(O)C5C(C)(C)CC[C@H](O)C5(C)[C@@]5(O)C(=O)C[C@](C)(C=C)O[C@]45C)Cc4ccccc4)[C@@]2(C)O1)C(C)(C)CC[C@@H]3O (some centres not stated)	inactive	–	–	–
–	C=C[C@@]1(C)CC(=O)[C@]2(O)C3(C)C(C(OC(=O)CCCN4CCN(C)CC4)C(O)[C@@]2(C)O1)C(C)(C)CC[C@@H]3O.Cl (some centres not stated)	–	1 mg/kg	0.2 µg/mL	ED50 (Canis familiaris [5]): 0.41 mg/kg; LD50 [6]: 65 mg/kg
Not Active	C=C[C@@]1(C)CC(=O)[C@]2(O)C3(C)C(C(O)C(OC(=O)CN4CCC(O)(c5ccccc5)CC4)[C@@]2(C)O1)C(C)(C)CC[C@@H]3O.Cl (some centres not stated)	inactive	–	–	–
Not Active	C=C[C@@]1(C)CC(=O)[C@]2(O)C3(C)C(C(OC(=O)CCCN4CCCCC4)C(O)[C@@]2(C)O1)C(C)(C)CC[C@@H]3O.Cl (some centres not stated)	–	3 mg/kg	–	–
Not Active	C=C[C@@]1(C)CC(=O)[C@]2(O)C3(C)C(C(O)C(OC(=O)CCCCCCCCCCCN4CCOCC4)[C@@]2(C)O1)C(C)(C)CC[C@@H]3O.Cl (some centres not stated)	–	1.6 mg/kg	–	–
–	C=C[C@@]1(C)CC(=O)[C@]2(O)C3(C)C(C(OC(=O)CN4CCCCC4)C(O)[C@@]2(C)O1)C(C)(C)CC[C@@H]3O.Cl (some centres not stated)	–	3 mg/kg	1.8 µg/mL	Activity (Canis familiaris [7]): 123%; BP (Canis familiaris [8]): 8.8 mmHg; ED50 (Canis familiaris [5]): 0.052 mg/kg; Heart rate (Canis familiaris [9]): 9.8%; LD50 [6]: 85 mg/kg; Activity (Canis familiaris [10]): 64%; Activity (Canis familiaris [11]): 94%; Heart rate (Canis familiaris [12]): 8.8%; Heart rate (Canis familiaris [13]): 13.8%; Heart rate (Canis familiaris [14]): 6.2%; BP (Canis familiaris [15]): 72 mmHg; Activity (Canis familiaris [16]): 48%; BP (Canis familiaris [17]): 30.2 mmHg
–	C=C[C@@]1(C)CC(=O)[C@]2(O)C3(C)C(C(OC(=O)CCN4CCCCC4)C(O)[C@@]2(C)O1)C(C)(C)CC[C@@H]3O.Cl (some centres not stated)	–	1 mg/kg	0.5 µg/mL	ED50 (Canis familiaris [5]): 0.3 mg/kg; LD50 [6]: 30 mg/kg
Not Active	C=C[C@@]1(C)CC(=O)[C@]2(O)C3(C)C(C(OC(=O)C(C)Nc4ccccc4)C(O)[C@@]2(C)O1)C(C)(C)CC[C@@H]3O.Cl (some centres not stated)	–	6.2 mg/kg	–	–
